Reference: ChEMBL document CHEMBL2157922, “Synthesis and antifungal activity of diverse C-2 pyridinyl and pyridinylvinyl substituted quinolines” (2012)
Converted amounts (≈) assume the structure as drawn.

Columns and labels:
Type in all cases: functional
Nannizzia gypsea = experiment: Antifungal activity against Microsporum gypseum CCC 115 after 48 hrs by broth microdilution technique; conditions: CCC 115, 48 h
Method in brief: (§1)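 Moulds and dermatophytes were run by CLSI broth microdilution in MOPS-buffered RPMI-1640 at pH 7.0. Aspergillus was incubated at 30 °C and dermatophytes at 28–30 °C, in a moist, dark chamber. MIC100, the lowest concentration with no visible growth, was read visually at a time set by growth of the control fungus.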

Aspergillus fumigatus = experiment: Antifungal activity against Aspergillus fumigatus ATCC 26934 after 48 hrs by broth microdilution technique; conditions: ATCC 26934, 48 h; method in brief: as §1
Trichophyton rubrum = experiment: Antifungal activity against Trichophyton rubrum CCC 113 after 48 hrs by broth microdilution technique; conditions: CCC 113, 48 h
Aspergillus niger = experiment: Antifungal activity against Aspergillus niger ATCC 9029 after 48 hrs by broth microdilution technique; conditions: ATCC 9029, 48 h; method in brief: as §1
Candida albicans [1] = experiment: Antifungal activity against Candida albicans ATCC 10231 after 48 hrs by broth microdilution technique; conditions: ATCC 10231, 48 h
Method in brief: (§2)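 Yeasts were tested by CLSI broth microdilution in RPMI-1640 buffered to pH 7.0 with MOPS, with compound from 250 down to 0.98 in DMSO stocks. Trays were held at 30 °C in a moist, dark chamber. MIC100, the lowest concentration giving total visual inhibition against the growth control, was read by eye at 48 h.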

Cryptococcus neoformans [2] = experiment: Antifungal activity against Cryptococcus neoformans ATCC 32264 after 48 hrs by broth microdilution technique; conditions: ATCC 32264, 48 h; method in brief: as §2
Aspergillus flavus = experiment: Antifungal activity against Aspergillus flavus ATCC 9170 after 48 hrs by broth microdilution technique; conditions: ATCC 9170, 48 h; method in brief: as §1
[3] = tested on: Trichophyton mentagrophytes; experiment: Antifungal activity against Trichophyton mentagrophytes ATCC 9972 after 48 hrs by broth microdilution technique; conditions: ATCC 9972, 48 h; method in brief: as §1
Saccharomyces cerevisiae = experiment: Antifungal activity against Saccharomyces cerevisiae ATCC 9763 after 48 hrs by broth microdilution technique; conditions: ATCC 9763, 48 h; method in brief: as §2
Candida tropicalis = experiment: Antifungal activity against Candida tropicalis CCC 131 after 48 hrs by broth microdilution technique; conditions: CCC 131, 48 h
Cryptococcus neoformans [4] = experiment: Antifungal activity against Cryptococcus neoformans IM 972751 after 48 hrs by broth microdilution technique; conditions: IM 972751, 48 h
Method in brief: (§3)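 C. neoformans was tested by 96-well RPMI-1640 microdilution, with DMSO-matched growth and sterility control wells. Plates were incubated 48 h at 30 °C in a moist, dark chamber and read at OD405. % inhibition = 100 − (CTW − SCW)/(GCW − SCW), in duplicate. For the clinical isolates, MIC80 and MIC50 are the lowest concentrations giving 80% and 50% inhibition.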

Candida albicans [5] = experiment: Antifungal activity against Candida albicans CCC 129 after 48 hrs by broth microdilution technique; conditions: CCC 129, 48 h
Cryptococcus neoformans [6] = experiment: Antifungal activity against Cryptococcus neoformans IM 972724 after 48 hrs by broth microdilution technique; conditions: IM 972724, 48 h; method in brief: as §3
Cryptococcus neoformans [7] = experiment: Antifungal activity against Cryptococcus neoformans IM 00319 after 48 hrs by broth microdilution technique; conditions: IM 00319, 48 h; method in brief: as §3
Cryptococcus neoformans [8] = experiment: Antifungal activity against Cryptococcus neoformans IM 042074 after 48 hrs by broth microdilution technique; conditions: IM 042074, 48 h; method in brief: as §3
Candida albicans [9] = experiment: Antifungal activity against Candida albicans CCC 126 after 48 hrs by broth microdilution technique; conditions: CCC 126, 48 h
Candida parapsilosis = experiment: Antifungal activity against Candida parapsilosis CCC 124 after 48 hrs by broth microdilution technique; conditions: Lodderomyces parapsilosis, CCC 124, 48 h
Pichia kudriavzevii = experiment: Antifungal activity against Candida krusei CCC 117 after 48 hrs by broth microdilution technique; conditions: CCC 117, 48 h
Cryptococcus neoformans [10] = experiment: Antifungal activity against Cryptococcus neoformans IM 983036 after 48 hrs by broth microdilution technique; conditions: IM 983036, 48 h; method in brief: as §3
Cryptococcus neoformans [11] = experiment: Antifungal activity against Cryptococcus neoformans IM 983040 after 48 hrs by broth microdilution technique; conditions: IM 983040, 48 h; method in brief: as §3
Nakaseomyces glabratus = experiment: Antifungal activity against Candida glabrata CCC 115 after 48 hrs by broth microdilution technique; conditions: CCC 115, 48 h
Candida albicans [12] = experiment: Antifungal activity against Candida albicans CCC 130 after 48 hrs by broth microdilution technique; conditions: CCC 130, 48 h
Candida albicans [13] = experiment: Antifungal activity against Candida albicans CCC 127 after 48 hrs by broth microdilution technique; conditions: CCC 127, 48 h
Candida albicans [14] = experiment: Antifungal activity against Candida albicans CCC 125 after 48 hrs by broth microdilution technique; conditions: CCC 125, 48 h
Candida albicans [15] = experiment: Antifungal activity against Candida albicans CCC 128 after 48 hrs by broth microdilution technique; conditions: CCC 128, 48 h

| SMILES | MFC (Nannizzia gypsea) | MIC (Nannizzia gypsea) | MFC (Aspergillus fumigatus) | MIC (Aspergillus fumigatus) | MFC (Trichophyton rubrum) | MIC (Trichophyton rubrum) | MIC (Aspergillus niger) | MIC (Candida albicans [1]) | MFC (Cryptococcus neoformans [2]) | MIC (Cryptococcus neoformans [2]) | MFC (Aspergillus flavus) | MIC (Aspergillus flavus) | MFC [3] | MIC [3] | MIC (Saccharomyces cerevisiae) | further results |
| --- | --- | --- | --- | --- | --- | --- | --- | --- | --- | --- | --- | --- | --- | --- | --- | --- |
| Fc1ccc2nc(-c3cccnc3)ccc2c1 | 62 µg/mL (≈ 276 µM) | 62 µg/mL (≈ 276 µM) | 250 µg/mL (≈ 1110 µM) | 125 µg/mL (≈ 557 µM) | 62 µg/mL (≈ 276 µM) | 62 µg/mL (≈ 276 µM) | 250 µg/mL (≈ 1110 µM) | > 250 µg/mL | 250 µg/mL (≈ 1110 µM) | 62 µg/mL (≈ 276 µM) | 250 µg/mL (≈ 1110 µM) | 125 µg/mL (≈ 557 µM) | 62 µg/mL (≈ 276 µM) | 62 µg/mL (≈ 276 µM) | > 250 µg/mL | MFC (Aspergillus niger): > 250 µg/mL |
| Clc1ccc2nc(-c3cccnc3)ccc2c1 | 125 µg/mL (≈ 519 µM) | 31 µg/mL (≈ 129 µM) |  | > 250 µg/mL | 125 µg/mL (≈ 519 µM) | 31 µg/mL (≈ 129 µM) | > 250 µg/mL | > 250 µg/mL | 125 µg/mL (≈ 519 µM) | 62 µg/mL (≈ 258 µM) |  | > 250 µg/mL | 125 µg/mL (≈ 519 µM) | 31 µg/mL (≈ 129 µM) | > 250 µg/mL |  |
| Clc1cccc2ccc(-c3ccncc3)nc12 | 62 µg/mL (≈ 258 µM) | 31 µg/mL (≈ 129 µM) |  | > 250 µg/mL | 62 µg/mL (≈ 258 µM) | 31 µg/mL (≈ 129 µM) | > 250 µg/mL | > 250 µg/mL | 250 µg/mL (≈ 1040 µM) | 125 µg/mL (≈ 519 µM) |  | > 250 µg/mL | 125 µg/mL (≈ 519 µM) | 62 µg/mL (≈ 258 µM) | > 250 µg/mL |  |
| C[C@@H]1[C@H](O)[C@@H](C)/C=C/C=C/C=C/C=C/C=C/C=C/C=C/[C@H](O[C@@H]2O[C@H](C)[C@@H](O)[C@H](N)[C@@H]2O)C[C@@H]2O[C@](O)(C[C@@H](O)C[C@@H](O)[C@H](O)CC[C@@H](O)C[C@@H](O)CC(=O)O[C@H]1C)C[C@H](O)[C@H]2C(=O)O [AMPHOTERICIN B] |  | 0.12 µg/mL (≈ 0.13 µM) |  | 0.49 µg/mL (≈ 0.53 µM) |  | 0.06 µg/mL (≈ 0.0649 µM) | 0.49 µg/mL (≈ 0.53 µM) | 0.98 µg/mL (≈ 1.06 µM) |  | 0.25 µg/mL (≈ 0.271 µM) |  | 0.49 µg/mL (≈ 0.53 µM) |  | 0.06 µg/mL (≈ 0.0649 µM) | 0.49 µg/mL (≈ 0.53 µM) | MIC80 (Candida tropicalis): 0.5 µg/mL (≈ 0.541 µM); MIC80 (Cryptococcus neoformans [4]): 0.25 µg/mL (≈ 0.271 µM); MIC80 (Candida albicans [5]): 0.78 µg/mL (≈ 0.844 µM); MIC80 (Cryptococcus neoformans [6]): 0.06 µg/mL (≈ 0.0649 µM); MIC80 (Cryptococcus neoformans [7]): 0.25 µg/mL (≈ 0.271 µM); MIC80 (Cryptococcus neoformans [8]): 0.25 µg/mL (≈ 0.271 µM); MIC80 (Candida albicans [1]): 1 µg/mL (≈ 1.08 µM); MIC80 (Cryptococcus neoformans [2]): 0.25 µg/mL (≈ 0.271 µM); MIC80 (Candida albicans [9]): 1.56 µg/mL (≈ 1.69 µM); MIC80 (Candida parapsilosis): 0.78 µg/mL (≈ 0.844 µM); MIC80 (Pichia kudriavzevii): 0.39 µg/mL (≈ 0.422 µM); MIC80 (Cryptococcus neoformans [10]): 0.13 µg/mL (≈ 0.141 µM); MIC80 (Cryptococcus neoformans [11]): 0.13 µg/mL (≈ 0.141 µM); MIC80 (Nakaseomyces glabratus): 0.39 µg/mL (≈ 0.422 µM); MIC80 (Candida albicans [12]): 0.5 µg/mL (≈ 0.541 µM); MIC80 (Candida albicans [13]): 0.78 µg/mL (≈ 0.844 µM); MIC80 (Candida albicans [14]): 0.78 µg/mL (≈ 0.844 µM); MIC80 (Candida albicans [15]): 1.56 µg/mL (≈ 1.69 µM) |
| Clc1ccc2nc(-c3ccncc3)ccc2c1 | 125 µg/mL (≈ 519 µM) | 125 µg/mL (≈ 519 µM) |  | > 250 µg/mL | 125 µg/mL (≈ 519 µM) | 125 µg/mL (≈ 519 µM) | > 250 µg/mL | > 250 µg/mL | 250 µg/mL (≈ 1040 µM) | 125 µg/mL (≈ 519 µM) |  | > 250 µg/mL | 125 µg/mL (≈ 519 µM) | 125 µg/mL (≈ 519 µM) | > 250 µg/mL |  |
| Clc1ccc2nc(/C=C/c3cccnc3)ccc2c1 | > 250 µg/mL | 250 µg/mL (≈ 937 µM) | > 250 µg/mL | 250 µg/mL (≈ 937 µM) | > 250 µg/mL | 250 µg/mL (≈ 937 µM) | > 250 µg/mL | > 250 µg/mL |  | > 250 µg/mL | > 250 µg/mL | 250 µg/mL (≈ 937 µM) | > 250 µg/mL | 250 µg/mL (≈ 937 µM) | > 250 µg/mL |  |
| CC(=O)N1CCN(c2ccc(OCC3COC(Cn4ccnc4)(c4ccc(Cl)cc4Cl)O3)cc2)CC1 (configuration not stated) [KETOCONAZOLE] |  | 0.06 µg/mL (≈ 0.113 µM) |  | 0.49 µg/mL (≈ 0.922 µM) |  | 0.03 µg/mL (≈ 0.0565 µM) | 0.25 µg/mL (≈ 0.47 µM) | 0.49 µg/mL (≈ 0.922 µM) |  | 0.25 µg/mL (≈ 0.47 µM) |  | 0.12 µg/mL (≈ 0.226 µM) |  | 0.03 µg/mL (≈ 0.0565 µM) | 0.49 µg/mL (≈ 0.922 µM) |  |
| C(=C\c1ccc2ccccc2n1)/c1cccnc1 | 250 µg/mL (≈ 1080 µM) | 62 µg/mL (≈ 267 µM) | > 250 µg/mL | 125 µg/mL (≈ 538 µM) | 250 µg/mL (≈ 1080 µM) | 62 µg/mL (≈ 267 µM) | 125 µg/mL (≈ 538 µM) | 250 µg/mL (≈ 1080 µM) | 250 µg/mL (≈ 1080 µM) | 125 µg/mL (≈ 538 µM) | > 250 µg/mL | 125 µg/mL (≈ 538 µM) | 250 µg/mL (≈ 1080 µM) | 62 µg/mL (≈ 267 µM) | 250 µg/mL (≈ 1080 µM) | MFC (Aspergillus niger): > 250 µg/mL; MFC (Candida albicans [1]): > 250 µg/mL; MFC (Saccharomyces cerevisiae): > 250 µg/mL |
| CN(C/C=C/C#CC(C)(C)C)Cc1cccc2ccccc12 [TERBINAFINE] |  | 0.04 µg/mL (≈ 0.137 µM) |  | 0.98 µg/mL (≈ 3.36 µM) |  | 0.01 µg/mL (≈ 0.0343 µM) | 1.96 µg/mL (≈ 6.73 µM) | 1.95 µg/mL (≈ 6.69 µM) |  | 0.49 µg/mL (≈ 1.68 µM) |  | 0.98 µg/mL (≈ 3.36 µM) |  | 0.03 µg/mL (≈ 0.103 µM) | 3.9 µg/mL (≈ 13.4 µM) |  |
